In the library only some 0.6% were active in any assay of this set; here they are far more common.
PMI act satM6P = human PMI activators, high substrate, primary screen, biochemical, fluorescence intensity, near-saturating mannose 6-phosphate | actives 0.34% (n = 190,000) | coupled PMI enzyme assay, resazurin fluorescence, 20 min; hits give high values; 1 = untreated enzyme, 0 = substrate-free blank | Mannose-6-phosphate isomerase (Homo sapiens), P34949 | activation factor at 20 µM;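 active = activation factor of 2 or more at 20 µM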
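Material: human phosphomannose isomerase with PGI, G6PDH, diaphorase coupling enzymes. Quantity: 15 ng/mL PMI. Medium: HEPES pH 7.4 buffer with MgCl2 and Tween-20. Reagent: Near-saturating mannose-6-phosphate, 1.0 mM. Compound: 20 µM single dose. Times: enzyme reaction with compound 20 min at room temperature. Detection: resorufin fluorescence at Ex 544/Em 590 nm.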
TNAP act hi DEA = TNAP activators at high phosphate acceptor level, primary screen, biochemical, luminescence, uHTS; Alkaline phosphatase, tissue-nonspecific isozyme (Homo sapiens), P05186; purified TNAP, CDP-star luminescence, 1 M DEA, 30 min; hits give high values; 0 = EDTA background, 1 = DMSO-only activity; activation factor at 20 µM; 200,000 tested, under 10 active; AID 1136, 2008;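 active = activation factor at least 2 at 20 µM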
Target sequence (P05186 whole entry, looked up): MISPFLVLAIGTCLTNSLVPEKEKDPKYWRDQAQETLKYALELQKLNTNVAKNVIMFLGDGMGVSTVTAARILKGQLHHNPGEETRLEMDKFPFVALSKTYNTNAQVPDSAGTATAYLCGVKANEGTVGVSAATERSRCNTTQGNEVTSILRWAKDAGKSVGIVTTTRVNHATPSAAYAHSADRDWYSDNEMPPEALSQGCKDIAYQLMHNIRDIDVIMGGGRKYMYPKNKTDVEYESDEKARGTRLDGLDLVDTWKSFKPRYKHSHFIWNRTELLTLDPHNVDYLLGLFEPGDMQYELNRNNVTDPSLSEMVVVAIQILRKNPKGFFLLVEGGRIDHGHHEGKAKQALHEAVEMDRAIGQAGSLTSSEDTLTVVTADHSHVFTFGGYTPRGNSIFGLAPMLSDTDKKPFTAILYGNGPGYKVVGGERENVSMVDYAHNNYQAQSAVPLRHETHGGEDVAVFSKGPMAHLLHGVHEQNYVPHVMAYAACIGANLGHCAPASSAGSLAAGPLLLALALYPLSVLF
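Assay system: human TNAP; Input: enzyme diluted 1/800 final; Reagent: CDP-star luminogenic substrate at 100 µM final; Timing: 30 min, room temperature; Signal: luminescence; Evaluation: TNAP activation factor scaled between EDTA and DMSO control wells.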
PMI act = activators of human PMI, primary screen, biochemical, fluorescence intensity, near-Km mannose 6-phosphate | Mannose-6-phosphate isomerase (Homo sapiens), P34949 | purified human PMI, coupled resazurin fluorescence, 20 min; hits give high values; 1 = vehicle control, 0 substrate-free wells | activation factor at 20 µM | actives 0.005% (n = 190,000) | AID 1214, 2008;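 active = activation factor of 2 or more at 20 µM, relative to plate controls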
TNAP inh no acc = human TNAP enzyme inhibitors, primary screen, biochemical, luminescent, no phosphate acceptor, uHTS. purified TNAP, CDP-star luminescence, 30 min. inhibition, % at 20 µM. actives 0.26% (n = 200,000). AID 1012, 2008;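 active = tissue-nonspecific alkaline phosphatase inhibition above about 50% at 20 µM in the single-dose screen, limit read from the data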;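 also: 0% = DMSO negative control and 100% = EDTA positive control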
TNAP inh hi DEA = human TNAP enzyme inhibitors, primary screen, biochemical, luminescent, high phosphate acceptor level, uHTS. Alkaline phosphatase, tissue-nonspecific isozyme (Homo sapiens), P05186. purified TNAP, CDP-star luminescence, 1 M DEA. inhibition, % at 20 µM. actives 0.03% (n = 200,000). AID 1135, 2008;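 active = over 50% inhibition of tissue-nonspecific alkaline phosphatase at 20 µM in the single-dose screen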;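 also: plate controls were DMSO wells for no effect and EDTA-quenched wells as full inhibition for full effect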
Numbers without * were called inactive; . = not tested or not shown.

SMILES | PMI act satM6P | TNAP act hi DEA | PMI act | TNAP inh no acc | TNAP inh hi DEA
O=C(CCCN1CC=C(n2c(=O)[nH]c3ccccc32)CC1)c1ccc(F)cc1 | 1.1 | 0.9 | 1 | 62.8* | 6.6
C/C(=N\Nc1ccc(Cl)cc1)c1ccccn1 | 2.1* | 1 | 1.7 | -3.2 | -2.4
COCCNC(=O)CN(C(=O)Cn1nnc2ccccc21)c1cc(C)cc(C)c1 | 1.1 | 1 | 1 | -3.8 | 0.5
COc1cc(/C(C)=N/Nc2ccc(C(=O)O)cc2)cc(OC)c1OC | 2.1* | 1 | 1.6 | -7.8 | -4.4
O=C(NC1CC1)C1CCN(C2CCN(C(=O)Cc3ccc(F)cc3)CC2)CC1 | 1 | 1.1 | 1 | -11.5 | -9.2
N#Cc1ccccc1NC(=O)C1SC(=Nc2ccccc2)C(C(=O)Nc2ccc(Cl)cc2)=C1N (stereo unspecified) | 2.3* | 1 | 1.8 | -9.1 | -2.6
O=C1C2CC=CCC2C(=O)N1c1nc2n(n1)C(c1ccccc1)CC(c1ccccc1)N2 (stereo unspecified) | 1 | 1.1 | 1 | -10.5 | -6.0
Cc1cccc(S(=O)(=O)NC(Cc2c[nH]c3ccccc23)C(=O)O)c1 (stereo unspecified) | 1 | 1 | 0.9 | -19.0 | -2.7
N=C(N)SCc1ccccn1 | 1.5 | 1 | 1.3 | 51.2* | -1.8
CC(C)N=C1NN=C(c2ccc(Cl)c(Cl)c2)CS1 | 1.1 | 1 | 0.9 | -11.8 | 1.4
O=C(Nc1nc(-c2ccccn2)cs1)c1cc(Cl)ccc1[N+](=O)[O-] | 0.9 | 1 | 0.7 | -28.9 | -3.8
C/C(=N\Nc1ccc(F)cc1F)c1ccc(Br)s1 | 2.6* | 1 | 1.7 | -16.5 | -2.5
Oc1cccc2cc3cccc(O)c3c(O)c12 | 2.2* | 1 | 1.8 | -11.5 | 4.7
CNC(=S)N/N=C(\C)c1ccc(-n2ccnc2)cc1 | 1 | 1 | 0.9 | 5.7 | 2.2
Oc1ccccc1-c1cc(-c2ccc3c(c2)OCCO3)n[nH]1 | 0.9 | 1 | 0.9 | -14.1 | -3.4
COc1ccc(C(=O)c2ccc(CC(=O)O)s2)cc1 | 2.4* | 1 | 1.6 | -6.6 | 3.6
CCOC(=O)C(=O)NNc1ccc(Cl)cc1 | 2.5* | 1 | 1.7 | -12.4 | -4.8
Cc1ccc(-c2cc(C(=O)N/N=C/c3cccnc3)n[nH]2)o1 | 1 | 1 | 1.1 | 70.6* | -1.0
COc1cc(/C=N/NC(=O)c2[nH]nc3c2CCc2ccccc2-3)ccc1O | 0.8 | 1.1 | 1 | 65.5* | -5.4
CCOc1cccc2cc(C(=O)NCCC3=CCCCC3)c(=O)oc12 | 0.9 | 1 | 0.9 | -9.3 | -1.5
CN(C)c1nc(C(F)(F)F)cc(=O)[nH]1 | 1 | 1.1 | 1 | -12.1 | -6.0
CC(C)c1ccc(C(=O)NNC(=O)C2CC=CCC2C(=O)O)cc1 (stereo unspecified) | 1 | 1 | 1.1 | -5.7 | -4.1
O=C1N(Cc2cccnc2)C[C@@H]2C[C@@H](c3cccc(OC4CCCC4)c3)N3CCC[C@@]123 | 0.9 | 1 | 0.9 | -7.5 | -4.0
CCc1ccc(-c2cc(C(=O)N/N=C/c3ccco3)[nH]n2)cc1 | 1 | 1 | 0.9 | 50.8* | -1.0
O=C1NN(c2ccccc2)C(=O)/C1=C\c1ccc(-c2cc([N+](=O)[O-])ccc2O)o1 | 0.9 | 0.6 | 0.9 | 51.8* | 44.2
SMILES | PMI act satM6P | TNAP act hi DEA | PMI act | TNAP inh no acc | TNAP inh hi DEA
Fc1ccc(-c2[nH]ncc2-c2nnnn2-c2ccccc2)c(F)c1 | 0.9 | 0.9 | 0.9 | 84.3* | 5.7
COCCCNC(=S)NCCNc1nc2c(C)c(C)ccc2cc1C#N | 2.8* | 1.1 | 1.7 | -6.8 | -6.2
O=C1C2CC=CCC2C(=O)N1c1n[nH]c(-c2ccccc2)n1 (stereo unspecified) | 1 | 1 | 1 | 97.4* | 2.3
Cc1nn(-c2ccccc2)c(C)c1/C=N/NC(=O)c1cccs1 | 1.1 | 1 | 0.9 | -14.7 | -3.0
CC(=O)N1CCc2cc(N=NC3=C(O)CC(C)(C)CC3=O)ccc21 | 1 | 0.8 | 0.9 | 14.3 | 23.4
O=C1CCC2(CC1)NC(=O)N(c1ccccc1)N2 | 2.6* | 1 | 1.7 | -7.6 | 0.5
CC(C)N=c1scc(-c2ccco2)n1/N=C/c1ccc(O)c(O)c1 | 0.8 | 0.8 | 0.4 | 74.0* | 21.3
CC(C)OC(=O)C(=O)NNc1ccccc1 | 1 | 1.1 | 0.9 | -12.0 | -5.6
N#C/C(=C\C1=C(N2CCOCC2)C(=C\c2ccc(Cl)cc2)/CC1)C(=O)Nc1ccccc1F | 1 | 0.6 | 1 | 47.5 | 41.1
O=C1C2CC=CCC2C(=O)N1c1ccc(NCCc2ccccc2)c([N+](=O)[O-])c1 (stereo unspecified) | 1 | 0.9 | 0.9 | 0.2 | 12.3
Cc1nn(-c2ccccc2)c(C)c1/C=N/NC(=O)c1cc(-c2ccc(Cl)s2)[nH]n1 | 0.9 | 0.9 | 0.8 | 67.3* | 7.3
COc1ccc(-n2ccnc2SCC(=O)NC2CCCC2)c(OC)c1 | 1.1 | 1 | 1 | -11.1 | -3.3
O=Cc1cn[nH]c1-c1ccccc1 | 1 | 1 | 1 | 74.9* | -3.4
CC(=O)/C(=N/Nc1cccc(Cl)c1)N1CCOCC1 | 2* | 1 | 1.6 | -2.3 | 2.2
O=C(O)c1ccc(N2C(=O)/C(=C/C=C/c3ccccc3)SC2=S)cc1 | 1 | 1 | 1 | 5.6 | -4.2
CCC(=O)n1nc(-c2ccc(OC)cc2)nc1N | 0.9 | 1 | 1 | 50.6* | -2.6
Cc1ccc(S(=O)(=O)N=Nc2c(O)[nH]c3ccccc23)cc1C | 2.2* | 1 | 1.9 | -7.3 | -4.8
CC(C)N(C(=O)CS(=O)(=O)c1ccc(Cl)c(Cl)c1)C(C)C | 1 | 1 | 1 | -0.9 | -4.6
COc1ccc(Cc2nnc3c4cnn(C)c4ncn23)cc1 | 1 | 1 | 1 | 35.1 | -2.9
Cc1cccc(CSCc2ccc(C(=O)NCC3CCCO3)o2)c1 (stereo unspecified) | 0.9 | 1 | 0.9 | -5.5 | 0.6
COC(=O)c1cc(-c2ccc(Cl)cc2)n[nH]1 | 0.8 | 1.1 | 1 | 87.0* | -6.2
CCOC(=O)COc1cc([N+](=O)[O-])cc2cccnc12 | . | 1 | . | -2.0 | -3.8
O=S(=O)(Nc1nc2ccccc2nc1Cl)c1ccc(Br)cc1 | 0.8 | 1 | 0.9 | -4.4 | -1.4
